Source: PubChem (The Scripps Research Institute Molecular Screening Center)
Only some compounds are listed: those with a hit (about 0.58% of all), similar ones and a draw of the others.
OXTR potentiator: potentiators of human oxytocin receptor; P30559; CHO-OTR cells, Fluo-8 calcium fluorescence, potentiator mode; 0% = oxytocin EC15, 100% = EC100; activation, % at 3 µM; hit rate 0.061% among 320,000;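 active = activation above that plate's cutoff, the mean activation of tested compounds plus 3 SD, cut at about 6.6% in these data, passing the limit was not always enough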;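 also: 100% uses oxytocin at 75 nM as the full agonist control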
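assay system = CHO-OTR cells, human receptor | schedule = compound 6 min at room temperature before oxytocin, 100 s read | detection = Fluo-8 intracellular calcium fluorescence, ex 470-495, em 515-575 nm | evaluation = normalized max/min fluorescence ratio, % activation | control set = EC15 oxytocin alone as 0%, 75 nM oxytocin (EC100) as 100%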
V1R ag counter: activates human V1a receptor in oxytocin agonist counter-screen; activation, % at 3 µM; hit rate 0.25% among 320,000; P37288; AID 2797; CHO-V1R cells, Fluo-8 calcium fluorescence, agonist mode; 0% DMSO, 100% 3 nM vasopressin;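 active = activation above the mean activation of all tested compounds plus 3 SD, per screening run, cut at about 20% in these data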;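 also: signal is peak over basal fluorescence ratio across a 100 second FLIPR read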
TRPML3 ag: agonists of human TRPML3 channel | Q8TDD5 | HEK293 TRPML3-YFP, Fluo-8 calcium fluorescence; 100% = the carbachol control signal | activation, % at 3 µM | hit rate 0.29% among 220,000;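 active = activation above its plate's cutoff, the mean activation of the plate's test wells plus 3 SD, cut at about 12% in these data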;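 also: 0% = DMSO only wells and 100% = carbachol wells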
Target sequence (Q8TDD5 whole entry, looked up): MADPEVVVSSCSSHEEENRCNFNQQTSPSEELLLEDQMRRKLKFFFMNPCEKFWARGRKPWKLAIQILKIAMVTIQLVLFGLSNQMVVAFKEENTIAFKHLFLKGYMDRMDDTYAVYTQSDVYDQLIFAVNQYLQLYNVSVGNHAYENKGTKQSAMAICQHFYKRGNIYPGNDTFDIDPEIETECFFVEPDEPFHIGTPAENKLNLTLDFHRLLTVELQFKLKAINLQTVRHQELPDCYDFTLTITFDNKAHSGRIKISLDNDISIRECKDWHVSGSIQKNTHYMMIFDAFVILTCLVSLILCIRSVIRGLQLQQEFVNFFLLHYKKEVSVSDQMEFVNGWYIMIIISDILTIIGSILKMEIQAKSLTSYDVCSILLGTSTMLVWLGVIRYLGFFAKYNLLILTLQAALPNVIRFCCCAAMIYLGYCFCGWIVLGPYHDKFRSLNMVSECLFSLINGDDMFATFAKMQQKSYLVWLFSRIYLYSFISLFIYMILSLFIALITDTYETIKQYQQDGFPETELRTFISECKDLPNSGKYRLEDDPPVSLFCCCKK
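Material: TRPML3-YFP stable HEK293 cells | Dosing: One concentration, 3 µM nominal, 0.3% DMSO | Timing: 125 s total fluorescence read per well | Technique: Fluo-8 calcium dye fluorescence, ex 470-495, em 515-575 nm | Measure: Percent activation from peak-to-basal fluorescence ratio, scaled between DMSO and carbachol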
zfTRPN1 agonist: zebrafish TRPN1 (NompC) channel agonism | HEK293 zebrafish TRPN1-YFP, Fluo-8 calcium fluorescence; 100% = response to 87 µM carbachol | activation, % at 3 µM | hit rate 0.18% among 220,000 | AID 1424;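 active = activation above its plate's cutoff, the mean activation of test wells on that plate plus 3 SD, cut at about 19% in these data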;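 also: 0% = DMSO alone and 100% = 87 µM carbachol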
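Control set: carbachol 87 µM as high control, DMSO as low control; system: HEK293 stable line with zebrafish TRPN1-YFP; read-out: % activation versus carbachol response; detection: intracellular calcium fluorescence with Fluo-8; doses: single test compound dose, 3 µM nominal, 0.3% DMSO; schedule: dye 1 h 37 °C plus 30 min RT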
OXTR agonist: agonists of human oxytocin receptor | P30559 | CHO-OTR cells, Fluo-8 calcium fluorescence; normalized: DMSO 0%, oxytocin 100% | hit rate 0.32% among 320,000 | activation, % at 3 µM;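 active = activation above the mean of all tested compounds plus 3 SD, cutoff set per screening run, cut at about 20% in these data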;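 also: peak over basal fluorescence ratio from a 100 s FLIPR kinetic read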
Active calls of the source: *; x = no result given.

SMILES	OXTR potentiator	V1R ag counter	TRPML3 ag	zfTRPN1 agonist	OXTR agonist
Cc1ccc(NC(=O)c2cc3ccccc3oc2=N)cc1	-7	0	x	x	0
COC(=O)CN(c1nc(C)cc(OC)n1)S(=O)(=O)c1ccccc1	x	x	0	0	x
CC(=O)c1ccc(NC(=S)NNC(=O)c2ccncc2)cc1	0	0	0	1	0
CN(C(=O)c1ccc(NC(=O)Cc2ccc([N+](=O)[O-])cc2)cc1)C1CC1	-9	30*	x	x	38*
CN(C)c1ccc(/C=C/c2cc[n+]([O-])cc2)cc1	-7	20	12*	15	18
CC(=O)N1c2ccc(S(=O)(=O)NCCC(=O)Nc3cccc(Cl)c3)cc2CC1C (configuration not stated)	-10	2	x	x	3
COc1ccccc1C(=O)NNC(=S)NC(=O)c1sc2ccccc2c1Cl	-12	34*	2	1	49*
CCOc1ccc(NC(=S)N(CCOC)C2CCN(C(C)C)CC2)cc1	-10	9	x	x	0
CC(=O)[C@]1(O)Cc2c(O)c3c(c(O)c2[C@@H](O[C@H]2C[C@H](N)[C@H](O)[C@H](C)O2)C1)C(=O)c1ccccc1C3=O	-16	40*	x	x	77*
CCN1CCN(C2=CC3=CC(=C(C#N)C#N)CCC3CC2)CC1 (configuration not stated)	x	x	310*	395*	x
CC1(C)CCN2CCC(C)(C)c3c(O)ccc1c32	-11	28*	x	x	25*
Nc1c(C(=O)c2ccccc2)sc2nsc(SCCN3CCCC3)c12	-3	1	13*	26*	2
CCOc1ccc(-c2c(C(=O)N/N=C/c3ccc(OC)cc3)nnn2-c2nonc2N)cc1	-4	27*	1	1	37*
N=c1sccn1CC(=O)Nc1ccc([N+](=O)[O-])cc1Cl	0	2	0	0	3
COc1cc(CN(C2CCCCC2C)S(=O)(=O)c2ccc(S(=O)(=O)NC3CC3)cc2)cc(OC)c1OC (configuration not stated)	-10	2	1	1	-1
COc1ccc(Cn2c(-c3ccc(Br)cc3)c[n+]3ccccc23)cc1	2	0	1	0	-1
Brc1ccccc1CN1CCN(Cc2c[nH]c3ccccc23)CC1	-12	2	x	x	5
CC(=O)OCCn1c2nc(=O)[nH]c(=O)c-2nc2cc(C)c(C)cc21	x	x	88*	142*	x
Cc1cccc(CNc2ccc(S(=O)(=O)N3CCCCC3)cc2)c1	-2	2	x	x	-2
CCCCNc1ccc2c3c(cccc13)C(=O)N(CCCC)C2=O	x	x	154*	283*	x
COc1ccccc1CCNC(=O)CSc1ccc(-c2cccs2)nn1	1	-1	20*	33*	0
CCc1ccc(NC(=O)C(C)OC(=O)/C=C/c2ccc(O)c(OC)c2)cc1 (configuration not stated)	-11	34*	x	x	45*
Cc1ccccc1C(C)NC(=O)COC(=O)Cn1cc(C(F)(F)F)ccc1=O (configuration not stated)	3	1	x	x	0
Cc1ccc(NS(=O)(=O)c2ccc(C(=O)OCC(=O)Nc3cc(C)on3)cc2)cc1	x	x	11	22*	x
CCSc1ccc2c(c1)N(CCCN1CCN(C)CC1)c1ccccc1S2	-5	3	x	x	9
SMILES	OXTR potentiator	V1R ag counter	TRPML3 ag	zfTRPN1 agonist	OXTR agonist
COc1ccc(N/N=C(\C#N)C(=N)SCc2ccccc2)cc1	x	x	15*	19*	x
CC(C)(C)c1ccc(C(=O)O)c(C(=O)c2ccc(C(=O)O)cc2)c1	-14	0	0	1	1
CC(NC(=O)c1ccc(Cl)cc1Cl)C(c1ccccc1)N1CCOCC1 (configuration not stated)	-8	-1	-1	-3	-2
CCCOc1ccc(-c2c(C(=O)N/N=C/c3ccc(OC)cc3)nnn2-c2nonc2N)cc1	5	3	1	1	1
CC1(c2ccc(OC(F)F)cc2)NC(=O)N(CC(=O)Nc2ccc(N3CCCCC3)cc2)C1=O (configuration not stated)	-21	27*	x	x	27*
Cc1cc2c(cc1S(=O)(=O)CCC(=O)NC1CCCCC1C)OCC(=O)N2 (configuration not stated)	-1	2	x	x	1
COc1ccc(C(=O)NNC(=S)NC(=O)c2cc(-c3ccccc3)nc3ccccc23)cc1	-21	28*	7	22*	35*
CCCCCCCCc1nnc(NC(=O)c2ccco2)s1	-1	0	0	-1	0
O=c1oc2ccc3ccccc3c2cc1-c1nnc(-c2ccccc2)o1	-8	0	1	3	1
CC(C)[C@H]1COC(NC2=N[C@@H](C(C)C)CO2)=N1	2	0	x	x	-1
Cc1ccc(/C(N)=N/OC(=O)CN(C)S(=O)(=O)c2ccc(C)cc2)cc1	-8	4	x	x	0
CCOc1cccc2sc(N(CCCN(C)C)C(=O)c3ccc(S(=O)(=O)N4CCc5ccccc5C4)cc3)nc12	-16	35*	x	x	25*
COc1cccc(OC)c1C(=O)Nn1c(C2CCC2)nc2ccccc2c1=O	4	-1	0	1	-2
CC(C)(C)[C@H]1CCC(=O)N([C@H](CN=[N+]=[N-])Cc2ccccc2)CC1	-6	1	x	x	-3
CCc1ccc(-c2nc(CN3CCC(C(=O)N4CCN(c5ccccc5)CC4)CC3)c(C)o2)cc1	-11	34*	4	3	29*
CSCCC(NC(=O)c1ccccc1Cl)C(=O)NCCc1ccccn1 (configuration not stated)	-8	0	x	x	1
CCCCNC(=O)CCn1c(=O)c2ccccc2n(Cc2ccc(Cl)cc2)c1=O	15*	2	1	1	0
Cc1cc(C=O)c(C)n1-c1ccc(N2CCCCC2)c([N+](=O)[O-])c1	-32	7	2	3	4
O=C(Nc1ncc(S(=O)(=O)c2ccc([N+](=O)[O-])cc2)s1)c1ccc2ccccc2c1	-13	1	1	0	1
COc1ccc(/C(N)=N/OC(=O)CN(C)S(=O)(=O)c2ccc(C)cc2)cc1	x	x	84*	-1	x
COc1ccc(C2(C)NC(=O)N(CC(=O)c3cc(C)n(C4CC4)c3C)C2=O)cc1 (configuration not stated)	-16	45*	x	x	49*
COc1cc(/C=C/C(=O)OCC(=O)c2ccc(OC(F)F)cc2)ccc1O	-10	21*	x	x	34*
Nc1nonc1-n1nnc(C(=O)N/N=C/c2cccnc2)c1CSc1ccccc1	-7	15	x	x	10
